# Experiments:
# Mus musculus [1] = experiment: Anxiolytic-like activity in ip dosed Albino Swiss CD-1 mouse assessed as increase in number of punished crossings administered for 30 mins prior to test measured for 1 min by four-plate test; assay type: functional
# Procedure, shortened: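 Four-plate test in mice, i.p., 30 min before test; vehicle 0.9% NaCl; doses 1.25–10 mg/kg; number of punished crossings counted; mean ± SEM, n = 8–10 mice per group; ANOVA F statistics.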
# Mus musculus [2] = experiment: Antidepressant-like activity in ip dosed Albino Swiss CD-1 mouse assessed as decrease in immobility time administered […] prior to test measured for last 4 mins of 6 mins observation by forced swim test (reference value: 153.9 to 201.9 secs); assay type: functional
# [3] = target: T1, Adrenergic receptor alpha-1 (Rattus norvegicus, UniProt P15823+P23944+P43140); experiment: Displacement of [3H]-prazosin from Wistar rat cerebral cortex membranes alpha1 adrenoceptor by liquid scintillation counting method; parameters: species or system Membrane
# T1 sequence (P15823 whole entry): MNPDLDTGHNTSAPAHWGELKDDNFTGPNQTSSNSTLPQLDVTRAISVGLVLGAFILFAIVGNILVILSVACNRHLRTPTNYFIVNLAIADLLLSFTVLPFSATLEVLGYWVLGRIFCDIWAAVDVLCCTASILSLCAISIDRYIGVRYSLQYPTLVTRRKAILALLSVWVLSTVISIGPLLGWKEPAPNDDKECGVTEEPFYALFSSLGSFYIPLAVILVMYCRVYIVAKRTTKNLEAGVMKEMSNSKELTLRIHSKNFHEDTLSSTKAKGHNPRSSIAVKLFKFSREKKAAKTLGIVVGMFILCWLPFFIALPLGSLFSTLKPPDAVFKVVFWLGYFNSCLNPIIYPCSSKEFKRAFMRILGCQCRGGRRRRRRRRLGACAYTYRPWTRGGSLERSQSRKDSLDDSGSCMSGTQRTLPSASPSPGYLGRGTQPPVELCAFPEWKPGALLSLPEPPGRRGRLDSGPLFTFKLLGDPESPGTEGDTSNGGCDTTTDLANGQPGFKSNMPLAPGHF
# T1 sequence (P23944 whole entry): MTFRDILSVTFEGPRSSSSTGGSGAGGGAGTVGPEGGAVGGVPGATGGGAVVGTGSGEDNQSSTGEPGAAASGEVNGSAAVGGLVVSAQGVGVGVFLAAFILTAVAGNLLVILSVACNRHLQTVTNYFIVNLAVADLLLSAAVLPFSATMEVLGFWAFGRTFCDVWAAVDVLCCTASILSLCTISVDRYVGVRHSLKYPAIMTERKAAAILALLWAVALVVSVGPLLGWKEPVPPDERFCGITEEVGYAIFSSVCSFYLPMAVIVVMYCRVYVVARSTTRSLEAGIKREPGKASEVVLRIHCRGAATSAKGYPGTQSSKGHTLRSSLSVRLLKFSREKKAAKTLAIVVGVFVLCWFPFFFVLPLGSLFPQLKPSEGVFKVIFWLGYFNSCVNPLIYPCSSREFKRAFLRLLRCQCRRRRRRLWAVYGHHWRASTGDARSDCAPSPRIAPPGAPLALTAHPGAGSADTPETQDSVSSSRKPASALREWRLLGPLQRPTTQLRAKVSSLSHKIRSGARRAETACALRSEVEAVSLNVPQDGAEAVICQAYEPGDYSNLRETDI
# T1 sequence (P43140 whole entry): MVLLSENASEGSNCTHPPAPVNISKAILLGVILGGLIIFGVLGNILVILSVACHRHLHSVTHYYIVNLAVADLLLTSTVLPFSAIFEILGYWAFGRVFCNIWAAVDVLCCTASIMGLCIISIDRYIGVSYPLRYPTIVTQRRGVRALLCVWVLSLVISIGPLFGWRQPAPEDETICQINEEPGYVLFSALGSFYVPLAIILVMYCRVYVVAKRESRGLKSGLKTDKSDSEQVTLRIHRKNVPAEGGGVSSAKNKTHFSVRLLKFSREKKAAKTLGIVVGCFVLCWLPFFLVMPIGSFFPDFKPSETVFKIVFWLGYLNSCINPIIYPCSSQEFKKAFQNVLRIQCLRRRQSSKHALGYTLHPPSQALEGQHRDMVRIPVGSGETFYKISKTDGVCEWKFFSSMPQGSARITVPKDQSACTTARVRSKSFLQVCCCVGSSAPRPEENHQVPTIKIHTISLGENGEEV
# Rattus norvegicus = experiment: Antidepressant-like activity in ip dosed Wistar rat assessed as decrease in immobility time administered 45 mins prior to test measured for last 4 mins of 6 mins observation by forced swim test (reference value: 153.9 to 201.9 secs); assay type: functional
smiles,measurement,setting,value
COc1ccccc1N1CCN(CCOCCOc2c(C)cccc2C)CC1.Cl,ED,Mus musculus [1],2.5 mg/kg
same,ED,Mus musculus [2],2.5 mg/kg
same,Ki,[3],23 nM
same,ED,Rattus norvegicus,5 mg/kg
